Experimental data taken from ChEMBL document CHEMBL4219061, “Structure-activity relationships of cryptopleurine analogs with E-ring modifications as anti-hepatitis C virus agents” (Bioorg Med Chem, 2018).
Active and inactive are the calls of the source. The calls are words filed in the database; no cut-off is given here.

Tests used:
[1] = target: Heat shock cognate 71 kDa protein (Homo sapiens) (UniProt P11142); experiment: Induction of HSC70 (unknown origin) chaperone activity assessed as reactivation of guanidine-denatured luciferase at 10 uM in presence of human recombinant CHIP by luciferase reporter gene assay
[2] = target: Heat shock cognate 71 kDa protein (Homo sapiens) (UniProt P11142); experiment: Induction of HSC70 chaperone activity in human Huh-luc/neo-ET cells co-transfected with FLAG-tagged CHIP assessed as reduction in HCV RNA NS3 protein expression at 6 nM after 24 hrs; assay type: cell-based
Procedure, shortened: (§1)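 Huh-luc/neo-ET replicon cells (HCV 1b Con1, DMEM, 10% FBS) transiently transfected with FLAG-CHIP plasmid or empty vector, then treated 24 h with compound. HCV RNA, NS3 and NS5A protein levels measured. Representative of more than two independent experiments; two-tailed Student's t-test, p < .05.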

[3] = Therapeutic index, ratio of IC50 for human Huh-luc/neo-ET cells to EC50 for HCV genotype 1b con1; assay type: toxicity; settings: Huh-luc/neo-ET cells (HCV genotype 1b con1), read-out: Ratio IC50/EC50
[4] = target: Heat shock cognate 71 kDa protein (Homo sapiens) (UniProt P11142); experiment: Induction of HSC70 chaperone activity in human Huh-luc/neo-ET cells assessed as reduction in HCV RNA NS5A protein expression at 6 nM after 24 hrs; assay type: cell-based; procedure, shortened: as §1
[5] = tested on: Huh-luc/neo-ET; experiment: Effect on HSC70 expression in human Huh-luc/neo-ET cells at 6 nM measured up to 72 hrs by Western blot analysis
[6] = Effect on […] CHIP expression in human Huh-luc/neo-ET cells at 6 nM after 24 hrs; assay type: ADME, cell-based; settings: 0.006 µM
[7] = tested on: HepG2 2.2.15; experiment: Cytotoxicity against human HepG2(2.2.15) cells assessed as cell growth inhibition; assay type: cell-based
Procedure, shortened: (§2)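 Cell growth measured against DMSO vehicle in HepG2.2.15 cells (MEME, 10% FCS, 50 µg/ml kanamycin) or in Huh-luc/neo-ET cells. IC50 = concentration giving 50% inhibition of cell growth. Mean ± SD of three independent experiments.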

[8] = tested on: Hepatitis B virus; experiment: Antiviral activity against HBV infected in human HepG2(2.2.15) cells assessed as inhibition of viral DNA level after 6 days by Southern blot analysis; assay type: functional; settings: HepG2 2.2.15, 144 h
Procedure, shortened: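 HepG2.2.15 cells (HBV genome integrated; MEME, 10% FCS, kanamycin) seeded ~5 × 10^5 per well and grown 6 days, then given compound for 6 days with fresh medium every other day. Total DNA (20 μg) run on 1% agarose, blotted, hybridized overnight at 65 °C with 32P-labeled full-length HBV probe; read by film or PhosphorImager.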

[9] = target: Heat shock cognate 71 kDa protein (Homo sapiens) (UniProt P11142); experiment: Displacement of biotinylated-rac-cryptopleurine from recombinant HSC70 (unknown origin) […] by Western blot analysis
Procedure, shortened: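 Biotinylated rac-cryptopleurine loaded overnight at room temperature onto streptavidin resin in 50% DMSO/50% protein-binding buffer (20 mM Hepes pH 7.9, 100 mM NaCl, 0.5% NP-40, 6 mM MgCl2). Resin washed, then incubated 2 h at room temperature with recombinant His-Hsc70 (E. coli BL21(DE3)pLysS, Ni-NTA purified) in 2.5% BSA. Bound Hsc70 eluted with buffer alone or with compound.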

[10] = target: Heat shock cognate 71 kDa protein (Homo sapiens) (UniProt P11142); experiment: Induction of HSC70 chaperone activity in human Huh-luc/neo-ET cells assessed as reduction in HCV RNA NS3 protein expression at 6 nM after 24 hrs; assay type: cell-based; procedure, shortened: as §1
[11] = target: Heat shock cognate 71 kDa protein (Homo sapiens) (UniProt P11142); experiment: Induction of HSC70 chaperone activity in human Huh-luc/neo-ET cells co-transfected with FLAG-tagged CHIP assessed as reduction in HCV RNA NS5A protein expression at 6 nM after 24 hrs; assay type: cell-based; procedure, shortened: as §1
[12] = tested on: Hepatitis C virus; experiment: Antiviral activity against HCV genotype 1b con1 infected in human Huh-luc/neo-ET cells assessed as inhibition of viral replication after 72 hrs; assay type: functional, organism-based, Hepacivirus hominis; settings: isolate Con1, Huh-luc/neo-ET
Procedure, shortened: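 Firefly-luciferase reporter in the Con1 genotype 1b subgenomic replicon used to follow HCV replication in Huh-luc/neo-ET cells, tested without G418 (routinely kept in DMEM, 10% FBS, 1 mM nonessential amino acids, 250 µg/ml G418, 37 °C, 5% CO2). Luciferase read on a plate reader. EC50 = concentration giving 50% inhibition of replication versus DMSO vehicle. Mean ± SD of three independent experiments.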

[13] = target: Heat shock cognate 71 kDa protein (Homo sapiens) (UniProt P11142); experiment: Allosteric regulation of recombinant HSC70 (unknown origin) ATPase activity assessed as increase in ADP production at 10 uM after 10 mins in presence of HCV wild type poly U/UC RNA by HPLC analysis
Procedure, shortened: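 Recombinant Hsc70 (0.25 μM) incubated with compound at 10 μM plus ATP and 0.5 μM HCV wild-type poly U/UC RNA in MOPS buffer pH 7.4 (Mg(OAc)2, KOAc, DTT, BSA), 37 °C, 10 min. Stopped with TCA (15% final), extracted with trichlorotrifluoroethane:trioctylamine, ADP quantified by HPLC against standard curve on same column. Mean ± SD, three experiments.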

[14] = Cytotoxicity against human Huh-luc/neo-ET cells assessed as cell growth inhibition; assay type: cell-based; procedure, shortened: as §2
[15] = tested on: HepG2 2.2.15; experiment: Effect on HSC70 expression in human HepG2(2.2.15) cells at 3 nM measured up to 72 hrs by Western blot analysis; assay type: functional, cell-based
[16] = target: Heat shock cognate 71 kDa protein (Homo sapiens) (UniProt P11142); experiment: Induction of HSC70 chaperone activity in human Huh-luc/neo-ET cells co-transfected with FLAG-tagged CHIP assessed as reduction in HCV RNA NS3 protein expression at 3 nM after 24 hrs; assay type: cell-based
Procedure, shortened: (§3)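 Huh-luc/neo-ET replicon cells transiently transfected with FLAG-tagged CHIP plasmid or empty vector and treated with compound for 24 h. HCV RNA and NS3 and NS5A protein levels measured. Representative of more than two independent experiments; two-tailed Student's t-test, p < .05.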

[17] = target: Heat shock cognate 71 kDa protein (Homo sapiens) (UniProt P11142); experiment: Induction of HSC70 chaperone activity in human Huh-luc/neo-ET cells assessed as reduction in HCV RNA NS3 protein expression at 3 nM after 24 hrs; assay type: cell-based; procedure, shortened: as §3
[18] = Effect on […] CHIP expression in human Huh-luc/neo-ET cells at 3 nM after 24 hrs; assay type: ADME, cell-based; settings: 0.003 µM
[19] = target: Heat shock cognate 71 kDa protein (Homo sapiens) (UniProt P11142); experiment: Induction of HSC70 chaperone activity in human Huh-luc/neo-ET cells co-transfected with FLAG-tagged CHIP assessed as reduction in HCV RNA NS5A protein expression at 3 nM after 24 hrs; assay type: cell-based; procedure, shortened: as §3
[20] = target: Heat shock cognate 71 kDa protein (Homo sapiens) (UniProt P11142); experiment: Induction of HSC70 chaperone activity in human Huh-luc/neo-ET cells assessed as reduction in HCV RNA NS5A protein expression at 3 nM after 24 hrs; assay type: cell-based; procedure, shortened: as §3

Sequence of Heat shock cognate 71 kDa protein (Homo sapiens) (P11142 2-646 limits assumed): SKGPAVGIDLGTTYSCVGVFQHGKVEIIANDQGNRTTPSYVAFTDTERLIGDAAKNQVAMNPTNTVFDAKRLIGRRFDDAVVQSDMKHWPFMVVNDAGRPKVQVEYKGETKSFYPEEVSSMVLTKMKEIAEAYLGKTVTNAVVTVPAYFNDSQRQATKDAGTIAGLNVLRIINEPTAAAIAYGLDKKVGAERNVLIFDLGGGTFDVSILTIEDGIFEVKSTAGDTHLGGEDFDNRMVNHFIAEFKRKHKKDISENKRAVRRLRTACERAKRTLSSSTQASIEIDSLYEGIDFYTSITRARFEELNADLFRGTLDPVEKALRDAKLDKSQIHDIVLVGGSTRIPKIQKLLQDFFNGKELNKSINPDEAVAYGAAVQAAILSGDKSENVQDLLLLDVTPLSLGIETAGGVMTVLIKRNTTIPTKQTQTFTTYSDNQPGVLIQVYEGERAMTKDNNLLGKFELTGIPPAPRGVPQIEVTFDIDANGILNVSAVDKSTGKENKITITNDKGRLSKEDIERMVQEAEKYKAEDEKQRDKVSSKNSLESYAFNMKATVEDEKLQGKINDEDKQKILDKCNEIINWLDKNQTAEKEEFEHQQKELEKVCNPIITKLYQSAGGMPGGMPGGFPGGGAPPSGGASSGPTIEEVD

Structure (SMILES) | selectivity ratio [3] | IC50 [7] | EC10 [8] | displacement activity (active/not active) [9] | EC50 [12] | Activity [13] | IC50 [14] | also measured
COc1ccc2c3c(c4cc(OC)c(OC)cc4c2c1)C[C@H]1C[C@H](O)CCN1C3 | 3.57 | 49 nM | > 5.5 nM | Active | 1.4 nM | Active | 5 nM | Activity [1]: Active; Activity [2]: Active; Activity [4]: Active; Activity [5]: inactive; Activity [6]: Non-Toxic; Activity [10]: Active; Activity [11]: Active
COc1cc2c3c(c4cc(OC)c(OC)cc4c2cc1OC)[C@H](O)[C@@H]1CCCN1C3 | 2.89 | 98.9 nM | > 300 nM |  | 31.5 nM |  | 91 nM | 
COc1ccc2c3c(c4cc(OC)c(OC)cc4c2c1)C[C@H]1CN(C2CC2)CN1C3 (racemic) | 1.33 | 820 nM | > 300 nM |  | 750 nM |  | 1000 nM | 
COc1ccc2c3c(c4cc(OC)c(OC)cc4c2c1)C[C@H]1CCN(N(C)C)CN1C3 (racemic) | 1.07 | 2400 nM | > 900 nM |  | 3750 nM |  | 4000 nM | 
COc1ccc2c3c(c4cc(OC)c(OC)cc4c2c1)C[C@H]1CCOCN1C3 (racemic) | 1.54 | 1100 nM | > 500 nM |  | 651 nM |  | 1000 nM | 
COc1ccc2c3c(c4cc(OC)c(OC)cc4c2c1)C[C@H]1CCCCCN1C3 (racemic) | 5.75 | 2700 nM | > 1000 nM |  | 52.3 nM |  | 300 nM | 
COc1ccc2c3c(c4cc(OC)c(OC)cc4c2c1)C[C@H]1CCOCCN1C3 (racemic) | 7.19 | 4000 nM | > 300 nM |  | 16.7 nM |  | 120 nM | 
COc1ccc2c3c(c4cc(OC)c(OC)cc4c2c1)C[C@H]1C[C@@H](O)CCN1C3 (racemic) | 8.59 | 134 nM | > 26 nM | inactive | 4.9 nM |  | 42.1 nM | 
COc1ccc2c3c(c4cc(OC)c(OC)cc4c2c1)C[C@H]1CC[C@@H](O)CN1C3 (racemic) | 7.1 | 258 nM | > 25 nM | inactive | 3 nM | Active | 21.3 nM | 
COc1ccc2c3c(c4cc(OC)c(OC)cc4c2c1)C[C@H]1CC[C@H](O)CN1C3 (racemic) | 15.2 | 1600 nM | > 3000 nM | inactive | 246 nM | Active | 3750 nM | 
COc1ccc2c3c(c4cc(OC)c(OC)cc4c2c1)C[C@H]1CNCCN1C3 (racemic) | 5.46 | 1400 nM | > 500 nM |  | 183 nM |  | 1000 nM | 
COc1ccc2c3c(c4cc(OC)c(OC)cc4c2c1)C[C@H]1CCCCN1C3 [CRYPTOPLEURINE] |  |  | > 30 nM |  |  | Active |  | Activity [1]: Active; Activity [15]: inactive; Activity [16]: Active; Activity [17]: Active; Activity [18]: Non-Toxic; Activity [19]: Active; Activity [20]: Active
